The values that follow come from ChEMBL document CHEMBL1133512, “Structure-activity relationships of a series of pyrrolo[3,2-d]pyrimidine derivatives and related compounds as neuropeptide Y5 receptor antagonists” (J Med Chem, 2000).

The IC50 is the concentration at which inhibition is half-maximal. Read a low IC50 as greater potency in that assay.

This assay has as its target T1, Neuropeptide Y receptor type 5 (Homo sapiens, UniProt Q15761).
T1 sequence (Q15761 whole entry): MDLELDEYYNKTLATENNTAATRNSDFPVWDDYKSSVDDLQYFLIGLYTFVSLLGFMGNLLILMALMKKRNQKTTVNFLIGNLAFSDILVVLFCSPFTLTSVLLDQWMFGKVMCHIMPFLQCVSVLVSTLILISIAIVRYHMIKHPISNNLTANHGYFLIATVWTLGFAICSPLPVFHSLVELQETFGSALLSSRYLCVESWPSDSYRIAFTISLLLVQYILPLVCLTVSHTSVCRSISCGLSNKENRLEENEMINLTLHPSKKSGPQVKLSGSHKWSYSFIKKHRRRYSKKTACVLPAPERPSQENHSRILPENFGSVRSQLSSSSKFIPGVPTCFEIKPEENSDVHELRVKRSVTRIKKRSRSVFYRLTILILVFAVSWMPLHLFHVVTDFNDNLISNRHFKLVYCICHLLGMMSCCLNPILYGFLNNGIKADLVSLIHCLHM
In words: Affinity for human neuropeptide Y receptor Y5, binding was evaluated in an in vitro radioligand [125I]PYY binding assay. Summed up: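 HEK 293 cells expressing human Y5 receptor, harvested in PBS and homogenized in sucrose buffer; membranes washed by repeated 48000g spins and resuspended in MEM/Earle's assay buffer (25 mM HEPES, 0.1% BSA, STI, Pefabloc, pH 7.4). Membranes (200 µg tissue) incubated with compounds and 0.15 nM [125I]PYY, 2 h at 30 °C. Nonspecific binding defined with 1 µM PYY. Filtration read-out; IC50 by nonlinear regression, averaging at least two 6-point curves.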
Compound `Cc1nc(N2CC=CC2)c2[nH]c(-c3ccccc3)cc2n1` returned an IC50 of 2.2 nM. The compound `Cc1nc(N2CCCCC2)c2[nH]c(-c3ccccc3C(F)(F)F)cc2n1` registered an IC50 of 2500 nM. Compound `Cc1nc(N2CCCCC2)c2[nH]c(-c3cccc(C(F)(F)F)c3)cc2n1` registered an IC50 of less than 0.1 nM. On to `Cc1nc(N2CCCCC2)c2nc(CSc3ccc(Cl)cc3)cc-2[nH]1`, for which the IC50 turned out to be 670 nM. Take `Cc1nc2cc(-c3ccccc3)nc-2c(N2CCCCC2CN(C)C)[nH]1` (stereo not drawn): the IC50 amounted to 5200 nM. The figure for `c1ccc(-c2cc3nc(N4CCCCC4)nc(N4CCCCC4)c3[nH]2)cc1` is 4000 nM. `CCCCc1cc2[nH]c(C)nc(N3CCCCC3)c-2n1` came in with an IC50 of 10 nM.

`CCc1c(-c2ccccc2)[nH]c2c(N3CCCCC3)nc(C)nc12` registered an IC50 of 330 nM.
